Only some compounds are listed: those with a hit (about 3.4% of all), similar ones and a draw of the others.
RORa activator – activators of human nuclear receptor RORA | AID 560 | CHO-K1 Gal4-RORA LBD luciferase reporter, luminescence; percent increase over mock-subtracted basal signal | activation, % at 10 µM | hit rate 1.5% among 65,000;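 active means activation above the mean of all tested compounds plus 3 SD, cut at about 49% in these data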;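 further: 0% = DMSO-treated RORA cells and 100% = added signal equal to DMSO minus mock-transfected cells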
SF-1 act – SF-1 (human) activation; CHO-K1 Gal4-SF-1 LBD luciferase reporter; % increase over DMSO SF-1-specific signal; AID 522; hit rate 1.9% among 65,000; Q13285; activation, % at 10 µM;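 active means activation above the mean activation of all tested compounds plus 3 SD, cut at about 50% in these data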
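Material: CHO-K1 cells with Gal4–hSF-1 LBD chimera plus Gal4-driven luciferase / Input: 4,000 CHO-K1 cells per well / Incubation: compound exposure 20 h at 37 °C / Signal: luminescence read 15 min after SteadyLite luciferase reagent, after room-temperature equilibration / Read-out: percent activation versus DMSO / Benchmarks: DMSO negative control and −SF1 background wells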
JNK3 blocker – JNK3 (human) kinase inhibition. purified JNK3 kinase activity, HTS. inhibition, % at 8 µM. hit rate 0.61% among 60,000; in the data active means inhibition above about 17%;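 further: 0% = DMSO and 100% = reference inhibitor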
MMP-13 inhibitor – blocks human MMP13 activity | hit rate 0.07% among 65,000 | MMP-13 fTHP FRET cleavage, Mca fluorescence | AID 570 | P45452 | inhibition, % at 4 µM;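 active means inhibition above the mean of compound-free control plate wells plus 3 SD, cut at about 14% in these data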;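 further: 0% = DMSO wells and 100% = wells with reference MMP-13 inhibitor after basal subtraction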
ROCK2 blocker – ROCK2 (human) kinase inhibition. O75116. purified ROCK2, Kinase-Glo ATP depletion luminescence. inhibition, % at 6 µM. hit rate 0.35% among 60,000. AID 604;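 active means inhibition above the screen-wide mean inhibition plus 3 SD, cut at about 18% in these data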;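 further: plate controls were DMSO wells for no effect and Y-27632 control wells after no-enzyme background subtraction for full effect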
PKA kinase inh – PKA (human) kinase inhibition. P17612. PKA Kemptide phosphorylation, Kinase-Glo ATP luminescence. inhibition, % at 6 µM. hit rate 0.1% among 65,000. AID 524;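 active means inhibition above the screen-wide mean inhibition plus 3 SD, cut at about 21% in these data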
Active calls of the source: *.

SMILES	RORa activator	SF-1 act	JNK3 blocker	MMP-13 inhibitor	ROCK2 blocker	PKA kinase inh
CCN1CCN(c2nc3c(c(=O)[nH]2)CCCC3)CC1	-6	-23	8	-2	11	-2
c1cc2n(c1)-c1c(ccc3c1OCO3)CNC2c1ccc2c(c1)OCO2 (stereo not drawn)	-5	-12	7	0	-1	-5
O=C(CCCCCn1c(=S)[nH]c2ccccc2c1=O)N1CCC2(CC1)OCCO2	2	-10	28*	1	-12	-2
C=CCN(CC=C)Cc1c[nH]c2ccccc12	-14	-16	0	-3	2	4
O=C(C1CCCO1)N1CCC2(CC1)OCCO2 (stereo not drawn)	-16	-3	-1	1	4	6
Nc1ccccc1N=Cc1c(O)n(CCC2=CCCCC2)c(=O)[nH]c1=O	44	78*	0	-17	-12	6
O=C1NC(=O)C(CCc2ccncc2)(c2ccccc2)C(=O)N1	-7	-6	11	37*	2	11
Cc1ccc(-c2nc(CS(=O)CC(=O)N3CCC4(CC3)OCCO4)c(C)o2)cc1 (stereo not drawn)	14	2	1	-1	2	1
CCn1nc(-c2ccccc2)nc2c(=O)n(C)c(=O)nc1-2	-93	-95	55*	4	72*	4
COc1ccccc1OCCCn1cc(C(=O)c2ccco2)c2ccccc21	65*	52*	-1	0	-1	5
O/N=C/c1c[nH]c2ccccc12	-11	-2	5	-1	82*	64*
CC1(C)NCCN2C(=O)CSC21 (stereo not drawn)	-21	-6	5	3	6	5
COc1cccc(-n2nc(C(=O)N3CCC4(CC3)OCCO4)c3ccccc3c2=O)c1	-21	13	4	5	4	12
COc1cccc(C2=NOC(C(=O)N3CCC4(CC3)OCCO4)C2)c1 (stereo not drawn)	26	56*	-2	0	0	2
O=C(C1CC(c2ccc(Cl)c(Cl)c2)=NO1)N1CCC2(CC1)OCCO2 (stereo not drawn)	73*	30	-9	3	1	3
CCCC(C)C(=O)NC1CCSC1=O (stereo not drawn)	-7	-5	-10	-6	1	-1
C=CCC1(CN2CCCCCC2=O)C(=O)NC(=O)NC1=O	-2	4	2	1	7	5
COc1ccc(C2NCc3ccc4c(c3-n3cccc32)OCO4)cc1O (stereo not drawn)	50*	21	9	-5	6	10

Screening data deposited in PubChem by The Scripps Research Institute Molecular Screening Center.
